In ChEMBL document CHEMBL1154334, “Effect of the structure of adenosine mimic of bisubstrate-analog inhibitors on their activity towards basophilic protein kinases” (Bioorg Med Chem Lett, 2009):
Values belong to the molecule of their own block, whether it stands above or below them. Where a SMILES comes first, the peptide text is derived from it. [ ]: non-standard residue; d: D form. The star is where a group is joined. X1 = Nc1nccc(-c2ccc(C(=O)*)s2)n1; Ahx = NCCCCCC(=O)O

What was measured:
[1] = target: T1, cAMP-dependent protein kinase catalytic subunit alpha (Homo sapiens, UniProt P17612); assay: Inhibition of PKACalpha in presence of 100 uM ATP; conditions: read-out: IC50
How it was run: (§1)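 Kinetic phosphorylation assays with PKA catalytic subunit (PKAc) or PKB catalytic subunit (PKBc) at fixed ATP. ATP Km values taken as 20 for PKAc and 100 for PKBc.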

[2] = target: T2, RAC-gamma serine/threonine-protein kinase (Homo sapiens, UniProt Q9Y243); assay: Inhibition of PKBgamma in presence of 100 uM ATP; how it was run: as §1
T2 sequence (Q9Y243 whole entry): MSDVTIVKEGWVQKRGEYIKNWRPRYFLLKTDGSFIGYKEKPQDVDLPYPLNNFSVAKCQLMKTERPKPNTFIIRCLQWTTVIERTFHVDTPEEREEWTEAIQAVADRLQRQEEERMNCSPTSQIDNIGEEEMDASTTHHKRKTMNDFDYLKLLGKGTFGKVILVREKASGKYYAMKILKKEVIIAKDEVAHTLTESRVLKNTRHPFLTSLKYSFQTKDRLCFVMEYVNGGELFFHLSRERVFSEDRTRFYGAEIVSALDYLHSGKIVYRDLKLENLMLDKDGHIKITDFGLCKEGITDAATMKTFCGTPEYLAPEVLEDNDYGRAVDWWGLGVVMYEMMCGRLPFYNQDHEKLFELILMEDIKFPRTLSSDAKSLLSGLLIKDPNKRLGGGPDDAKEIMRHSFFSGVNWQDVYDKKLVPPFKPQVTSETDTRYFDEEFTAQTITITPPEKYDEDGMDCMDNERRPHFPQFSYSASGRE

[3] = target: T3, Rho-associated protein kinase 2 (Homo sapiens, UniProt O75116); assay: Displacement of ARC583 from ROCK2
Target sequence in this assay (O75116 whole entry): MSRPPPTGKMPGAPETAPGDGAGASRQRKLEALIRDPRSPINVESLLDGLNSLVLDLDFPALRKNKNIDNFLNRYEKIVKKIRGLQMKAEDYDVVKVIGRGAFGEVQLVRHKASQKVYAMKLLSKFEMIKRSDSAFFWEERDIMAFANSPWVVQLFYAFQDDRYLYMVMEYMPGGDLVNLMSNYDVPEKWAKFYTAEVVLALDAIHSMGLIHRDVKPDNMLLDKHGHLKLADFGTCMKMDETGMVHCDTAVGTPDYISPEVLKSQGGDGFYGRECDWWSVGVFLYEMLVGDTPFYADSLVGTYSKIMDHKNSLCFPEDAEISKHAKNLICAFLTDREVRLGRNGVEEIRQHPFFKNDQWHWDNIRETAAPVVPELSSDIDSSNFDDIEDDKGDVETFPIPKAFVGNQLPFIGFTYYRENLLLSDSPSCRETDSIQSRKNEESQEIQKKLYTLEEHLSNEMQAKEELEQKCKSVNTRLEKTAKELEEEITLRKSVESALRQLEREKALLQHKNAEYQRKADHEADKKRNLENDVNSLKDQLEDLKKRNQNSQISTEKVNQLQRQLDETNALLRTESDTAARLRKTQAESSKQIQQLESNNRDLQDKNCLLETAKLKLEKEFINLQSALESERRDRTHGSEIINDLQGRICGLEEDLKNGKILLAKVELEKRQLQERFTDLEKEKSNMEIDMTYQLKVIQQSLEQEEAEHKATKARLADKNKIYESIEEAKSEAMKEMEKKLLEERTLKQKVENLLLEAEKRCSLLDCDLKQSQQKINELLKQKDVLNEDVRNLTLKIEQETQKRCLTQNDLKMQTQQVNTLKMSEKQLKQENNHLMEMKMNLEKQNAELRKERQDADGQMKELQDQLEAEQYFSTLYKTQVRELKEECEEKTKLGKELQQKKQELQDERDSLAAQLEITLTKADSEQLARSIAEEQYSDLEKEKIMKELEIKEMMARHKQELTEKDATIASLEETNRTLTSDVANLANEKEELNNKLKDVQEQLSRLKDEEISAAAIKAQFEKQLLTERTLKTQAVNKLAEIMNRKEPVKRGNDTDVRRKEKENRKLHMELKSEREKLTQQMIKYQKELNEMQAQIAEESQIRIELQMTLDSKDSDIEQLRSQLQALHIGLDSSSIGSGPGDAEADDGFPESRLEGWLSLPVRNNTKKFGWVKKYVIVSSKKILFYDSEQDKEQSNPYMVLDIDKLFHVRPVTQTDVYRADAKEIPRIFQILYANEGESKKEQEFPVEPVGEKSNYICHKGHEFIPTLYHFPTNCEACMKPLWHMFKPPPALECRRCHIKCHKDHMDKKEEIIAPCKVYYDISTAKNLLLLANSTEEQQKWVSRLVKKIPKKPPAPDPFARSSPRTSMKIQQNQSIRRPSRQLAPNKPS

[4] = target: AMP-activated protein kinase (AMPK) alpha-1/beta-1/gamma-1 (Homo sapiens) (UniProt P54619+Q9Y478+Q13131); assay: Inhibition of AMPK alpha-1/beta-1/gamma-1 at 100 nM relative to control; assay type: protein-complex assay
How it was run: (§2)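 Kinase panel screen with inhibitor at 100 nM and ATP at about the Km of each kinase. Activity is given as percent inhibition relative to control incubations with the inhibitor omitted. Values are means of duplicate determinations, with the spread reported as the difference between duplicates.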

[5] = target: Aurora kinase A (Homo sapiens) (UniProt O14965); assay: Inhibition of Aurora A at 100 nM relative to control; how it was run: as §2
[6] = target: Calcium/calmodulin-dependent protein kinase type 1D (Homo sapiens) (UniProt Q8IU85); assay: Inhibition of CaMK 1delta at 100 nM relative to control; how it was run: as §2
[7] = target: Calcium/calmodulin-dependent protein kinase type II subunit alpha (Homo sapiens) (UniProt Q9UQM7); assay: Inhibition of CaMK2alpha at 100 nM relative to control; how it was run: as §2
[8] = target: Calcium/calmodulin-dependent protein kinase type II subunit beta (Homo sapiens) (UniProt Q13554); assay: Inhibition of CaMK2beta at 100 nM relative to control; how it was run: as §2
[9] = target: Cyclin-dependent kinase 2/cyclin A (Homo sapiens) (UniProt P24941+P20248+P78396); assay: Inhibition of CDK2/cyclin A at 100 nM relative to control; assay type: protein-complex assay; how it was run: as §2
[10] = target: Serine/threonine-protein kinase Chk1 (Homo sapiens) (UniProt O14757); assay: Inhibition of CHK1 at 100 nM relative to control; how it was run: as §2
[11] = target: Serine/threonine-protein kinase Chk2 (Homo sapiens) (UniProt O96017); assay: Inhibition of CHK2 at 100 nM relative to control; how it was run: as §2
[12] = target: Death-associated protein kinase 3 (Homo sapiens) (UniProt O43293); assay: Inhibition of DAPK3 at 100 nM relative to control; how it was run: as §2
[13] = target: Glycogen synthase kinase-3 alpha (Homo sapiens) (UniProt P49840); assay: Inhibition of GSK3alpha at 100 nM relative to control; how it was run: as §2
[14] = target: Glycogen synthase kinase-3 beta (Homo sapiens) (UniProt P49841); assay: Inhibition of GSK3-beta at 100 nM relative to control; how it was run: as §2
[15] = target: Maternal embryonic leucine zipper kinase (Homo sapiens) (UniProt Q14680); assay: Inhibition of MELK at 100 nM relative to control; how it was run: as §2
[16] = target: Ribosomal protein S6 kinase alpha-5 (Homo sapiens) (UniProt O75582); assay: Inhibition of MSK1 at 100 nM relative to control; how it was run: as §2
[17] = target: Ribosomal protein S6 kinase alpha-4 (Homo sapiens) (UniProt O75676); assay: Inhibition of MSK2 at 100 nM relative to control; how it was run: as §2
[18] = target: Ribosomal protein S6 kinase beta-1 (Homo sapiens) (UniProt P23443); assay: Inhibition of p70S6 at 100 nM relative to control
How it was run: (§3)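 Kinase panel screen with the inhibitor at 100 nM and ATP at a concentration of about Km for each kinase. Activity was expressed as percent inhibition relative to control incubations that lacked inhibitor. Values are means of duplicate determinations, and the difference between the duplicates is also reported.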

[19] = target: Serine/threonine-protein kinase PAK 3 (Homo sapiens) (UniProt O75914); assay: Inhibition of PAK3 at 100 nM relative to control; how it was run: as §2
[20] = target: Serine/threonine-protein kinase PAK 4 (Homo sapiens) (UniProt O96013); assay: Inhibition of PAK4 at 100 nM relative to control; how it was run: as §2
[21] = target: Serine/threonine-protein kinase PAK 6 (Homo sapiens) (UniProt Q9NQU5); assay: Inhibition of PAK6 at 100 nM relative to control; how it was run: as §2
[22] = target: Serine/threonine-protein kinase pim-1 (Homo sapiens) (UniProt P11309); assay: Inhibition of PIM1 at 100 nM relative to control; how it was run: as §2
[23] = target: Serine/threonine-protein kinase pim-2 (Homo sapiens) (UniProt Q9P1W9); assay: Inhibition of PIM2 at 100 nM relative to control; how it was run: as §2
[24] = target: T1, cAMP-dependent protein kinase catalytic subunit alpha; assay: Inhibition of PKA Calpha at 100 nM relative to control; how it was run: as §2
[25] = target: RAC-alpha serine/threonine-protein kinase (Homo sapiens) (UniProt P31749); assay: Inhibition of PKBalpha at 100 nM relative to control; how it was run: as §2
RAC-alpha serine/threonine-protein kinase (Homo sapiens), sequence (P31749 whole entry): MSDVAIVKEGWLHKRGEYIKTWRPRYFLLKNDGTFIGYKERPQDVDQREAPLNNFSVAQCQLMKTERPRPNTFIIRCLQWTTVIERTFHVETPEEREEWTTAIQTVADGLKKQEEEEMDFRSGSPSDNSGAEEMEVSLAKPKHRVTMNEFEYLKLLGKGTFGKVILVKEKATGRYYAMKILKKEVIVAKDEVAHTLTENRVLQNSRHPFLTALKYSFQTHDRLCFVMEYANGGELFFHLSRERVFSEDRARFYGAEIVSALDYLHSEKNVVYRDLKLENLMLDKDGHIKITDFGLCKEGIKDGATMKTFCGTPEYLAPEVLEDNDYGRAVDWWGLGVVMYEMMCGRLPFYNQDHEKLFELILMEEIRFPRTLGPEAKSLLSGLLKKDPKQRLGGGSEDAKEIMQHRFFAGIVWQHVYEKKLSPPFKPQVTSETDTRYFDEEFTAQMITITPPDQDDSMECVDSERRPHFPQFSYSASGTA

[26] = target: RAC-beta serine/threonine-protein kinase (Homo sapiens) (UniProt P31751); assay: Inhibition of PKBbeta at 100 nM relative to control; how it was run: as §2
[27] = target: T2, RAC-gamma serine/threonine-protein kinase; assay: Inhibition of PKBgamma at 100 nM relative to control; how it was run: as §2
[28] = target: Protein kinase C alpha type (Homo sapiens) (UniProt P17252); assay: Inhibition of PKCalpha at 100 nM relative to control; how it was run: as §2
[29] = target: Protein kinase C beta type (Homo sapiens) (UniProt P05771); assay: Inhibition of PKCbeta1 at 100 nM relative to control; how it was run: as §2
Protein kinase C beta type (Homo sapiens), sequence (P05771 2-671 limits assumed): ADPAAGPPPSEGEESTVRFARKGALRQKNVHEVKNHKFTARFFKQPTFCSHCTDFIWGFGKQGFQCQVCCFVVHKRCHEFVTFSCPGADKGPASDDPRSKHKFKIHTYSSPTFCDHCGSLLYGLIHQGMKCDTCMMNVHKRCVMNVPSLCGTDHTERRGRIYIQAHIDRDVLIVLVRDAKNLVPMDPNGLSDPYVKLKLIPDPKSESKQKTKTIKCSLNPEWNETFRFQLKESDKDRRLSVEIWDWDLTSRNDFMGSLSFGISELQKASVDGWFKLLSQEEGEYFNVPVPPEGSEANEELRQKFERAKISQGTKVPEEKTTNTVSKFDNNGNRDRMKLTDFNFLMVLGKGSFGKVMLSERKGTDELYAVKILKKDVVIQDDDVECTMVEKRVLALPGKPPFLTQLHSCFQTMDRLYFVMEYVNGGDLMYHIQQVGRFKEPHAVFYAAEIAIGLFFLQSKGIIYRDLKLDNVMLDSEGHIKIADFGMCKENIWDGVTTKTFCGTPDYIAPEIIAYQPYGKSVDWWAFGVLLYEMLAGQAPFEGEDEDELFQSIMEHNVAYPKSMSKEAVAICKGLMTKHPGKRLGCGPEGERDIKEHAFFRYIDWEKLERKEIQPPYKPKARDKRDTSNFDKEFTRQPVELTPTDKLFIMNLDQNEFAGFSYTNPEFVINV

[30] = target: Protein kinase C beta type (Homo sapiens) (UniProt P05771); assay: Inhibition of PKCbeta2 at 100 nM relative to control; how it was run: as §2
[31] = target: Protein kinase C delta type (Homo sapiens) (UniProt Q05655); assay: Inhibition of PKCdelta at 100 nM relative to control; how it was run: as §2
[32] = target: Protein kinase C epsilon type (Homo sapiens) (UniProt Q02156); assay: Inhibition of PKCepsilon at 100 nM relative to control; how it was run: as §2
[33] = target: Protein kinase C gamma type (Homo sapiens) (UniProt P05129); assay: Inhibition of PKCgamma at 100 nM relative to control; how it was run: as §2
[34] = target: Protein kinase C eta type (Homo sapiens) (UniProt P24723); assay: Inhibition of PKCeta at 100 nM relative to control; how it was run: as §2
Protein kinase C eta type (Homo sapiens), sequence (P24723 whole entry): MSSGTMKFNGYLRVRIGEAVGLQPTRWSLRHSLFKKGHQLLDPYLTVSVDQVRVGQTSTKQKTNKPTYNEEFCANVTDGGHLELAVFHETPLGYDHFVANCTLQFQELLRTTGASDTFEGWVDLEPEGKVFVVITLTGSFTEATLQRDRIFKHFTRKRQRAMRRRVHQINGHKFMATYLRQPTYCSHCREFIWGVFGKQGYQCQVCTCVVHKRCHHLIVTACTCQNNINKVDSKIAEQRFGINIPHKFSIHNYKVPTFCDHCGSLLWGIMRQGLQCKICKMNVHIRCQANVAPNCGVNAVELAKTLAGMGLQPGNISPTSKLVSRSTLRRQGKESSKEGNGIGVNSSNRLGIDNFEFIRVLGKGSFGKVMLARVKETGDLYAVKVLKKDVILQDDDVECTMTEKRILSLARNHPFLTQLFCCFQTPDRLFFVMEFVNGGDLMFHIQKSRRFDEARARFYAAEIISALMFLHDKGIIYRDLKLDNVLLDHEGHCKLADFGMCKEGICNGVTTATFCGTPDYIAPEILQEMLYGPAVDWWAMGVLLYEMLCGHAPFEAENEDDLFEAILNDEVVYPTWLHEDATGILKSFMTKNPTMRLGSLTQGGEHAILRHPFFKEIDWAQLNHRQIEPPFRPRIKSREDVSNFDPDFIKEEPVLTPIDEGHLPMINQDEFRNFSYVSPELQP

[35] = target: Protein kinase C iota type (Homo sapiens) (UniProt P41743); assay: Inhibition of PKCiota at 100 nM relative to control; how it was run: as §2
Protein kinase C iota type (Homo sapiens), sequence (P41743 whole entry): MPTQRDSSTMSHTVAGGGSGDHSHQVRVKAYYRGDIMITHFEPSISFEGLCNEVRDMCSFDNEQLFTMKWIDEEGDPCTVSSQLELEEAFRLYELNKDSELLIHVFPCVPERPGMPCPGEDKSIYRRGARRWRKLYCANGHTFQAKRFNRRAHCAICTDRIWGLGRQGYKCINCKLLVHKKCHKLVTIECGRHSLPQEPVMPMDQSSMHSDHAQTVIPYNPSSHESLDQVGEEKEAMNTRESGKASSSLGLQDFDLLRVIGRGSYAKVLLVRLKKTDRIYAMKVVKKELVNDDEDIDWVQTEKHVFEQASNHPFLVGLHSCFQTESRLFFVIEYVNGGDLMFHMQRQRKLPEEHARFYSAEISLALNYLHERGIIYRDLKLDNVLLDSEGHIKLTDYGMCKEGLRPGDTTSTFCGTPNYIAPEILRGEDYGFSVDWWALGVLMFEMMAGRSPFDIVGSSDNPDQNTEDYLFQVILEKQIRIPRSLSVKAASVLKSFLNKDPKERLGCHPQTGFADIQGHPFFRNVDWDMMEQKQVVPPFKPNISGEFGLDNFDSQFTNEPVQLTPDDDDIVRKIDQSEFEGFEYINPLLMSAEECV

[36] = target: Serine/threonine-protein kinase D1 (Homo sapiens) (UniProt Q15139); assay: Inhibition of PKCmu at 100 nM relative to control; how it was run: as §2
[37] = target: Protein kinase C theta type (Homo sapiens) (UniProt Q04759); assay: Inhibition of PKCtheta at 100 nM relative to control; how it was run: as §2
[38] = target: Protein kinase C zeta type (Homo sapiens) (UniProt Q05513); assay: Inhibition of PKCzeta at 100 nM relative to control; how it was run: as §2
[39] = target: Serine/threonine-protein kinase D2 (Homo sapiens) (UniProt Q9BZL6); assay: Inhibition of PKD2 at 100 nM relative to control; how it was run: as §2
[40] = target: Serine/threonine-protein kinase D3 (Homo sapiens) (UniProt O94806); assay: Inhibition of PKD3 at 100 nM relative to control; how it was run: as §2
[41] = Inhibition of PKG1 at 100 nM relative to control; how it was run: as §2
[42] = target: cGMP-dependent protein kinase 2 (Homo sapiens) (UniProt Q13237); assay: Inhibition of PKG2 at 100 nM relative to control; how it was run: as §2
[43] = target: cAMP-dependent protein kinase catalytic subunit PRKX (Homo sapiens) (UniProt P51817); assay: Inhibition of PRKX at 100 nM relative to control; how it was run: as §2
[44] = target: Rho-associated protein kinase 1 (Homo sapiens) (UniProt Q13464); assay: Inhibition of ROCK1 at 100 nM relative to control; how it was run: as §2
[45] = target: T3, Rho-associated protein kinase 2; assay: Inhibition of ROCK2 at 100 nM relative to control; how it was run: as §2
[46] = target: Ribosomal protein S6 kinase alpha-1 (Homo sapiens) (UniProt Q15418); assay: Inhibition of RSK1 at 100 nM relative to control; how it was run: as §2
[47] = target: Ribosomal protein S6 kinase alpha-3 (Homo sapiens) (UniProt P51812); assay: Inhibition of RSK2 at 100 nM relative to control; how it was run: as §2
Ribosomal protein S6 kinase alpha-3 (Homo sapiens), sequence (P51812 whole entry): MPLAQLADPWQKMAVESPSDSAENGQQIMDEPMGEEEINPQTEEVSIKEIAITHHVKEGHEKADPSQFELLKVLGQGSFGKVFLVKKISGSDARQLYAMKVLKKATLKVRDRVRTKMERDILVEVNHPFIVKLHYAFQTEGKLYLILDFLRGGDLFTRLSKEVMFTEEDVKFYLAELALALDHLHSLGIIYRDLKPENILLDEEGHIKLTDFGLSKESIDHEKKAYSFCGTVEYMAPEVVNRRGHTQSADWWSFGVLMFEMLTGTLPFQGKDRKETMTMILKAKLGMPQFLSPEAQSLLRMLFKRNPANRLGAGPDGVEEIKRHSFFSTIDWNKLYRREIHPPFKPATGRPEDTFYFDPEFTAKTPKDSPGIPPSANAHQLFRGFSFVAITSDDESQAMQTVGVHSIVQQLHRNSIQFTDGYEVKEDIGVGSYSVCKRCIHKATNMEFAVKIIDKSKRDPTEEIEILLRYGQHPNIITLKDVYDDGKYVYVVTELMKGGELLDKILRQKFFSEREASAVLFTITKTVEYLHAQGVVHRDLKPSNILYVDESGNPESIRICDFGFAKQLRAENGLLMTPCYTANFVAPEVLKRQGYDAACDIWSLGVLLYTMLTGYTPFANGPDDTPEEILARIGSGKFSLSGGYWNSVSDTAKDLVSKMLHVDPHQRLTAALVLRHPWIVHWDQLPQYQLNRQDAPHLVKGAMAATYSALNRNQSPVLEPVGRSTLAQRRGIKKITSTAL

[48] = target: Ribosomal protein S6 kinase alpha-2 (Homo sapiens) (UniProt Q15349); assay: Inhibition of RSK3 at 100 nM relative to control; how it was run: as §3
[49] = target: Serine/threonine-protein kinase Sgk1 (Homo sapiens) (UniProt O00141); assay: Inhibition of SGK1 at 100 nM relative to control; how it was run: as §3
[50] = target: Serine/threonine-protein kinase Sgk2 (Homo sapiens) (UniProt Q9HBY8); assay: Inhibition of SGK2 at 100 nM relative to control; how it was run: as §3
[51] = target: Proto-oncogene tyrosine-protein kinase Src (Homo sapiens) (UniProt P12931); assay: Inhibition of SRC at 100 nM relative to control; how it was run: as §3
[52] = target: 3-phosphoinositide-dependent protein kinase 1 (Homo sapiens) (UniProt O15530); assay: Inhibition of PDK1 at 100 nM relative to control

SMILES: NCCCC[C@@H](NC(=O)CCCCCNC(=O)c1ccc(C(N)=O)cc1)C(=O)NCCCCCC(=O)N[C@H](CCCN=C(N)N)C(=O)N[C@H](CCCN=C(N)N)C(N)=O
IC50 [1]: 23 µM
IC50 [2]: 28 µM
Kd [3]: 0.177 µM

SMILES: N=C(N)NCCC[C@@H](NC(=O)[C@@H](CCCNC(=N)N)NC(=O)CCCCCNC(=O)[C@@H](CCCCN)NC(=O)CCCCCNC(=O)Nc1ccc(C(N)=O)cc1)C(N)=O
IC50 [1]: 240 µM
IC50 [2]: 900 µM
Kd [3]: 6.1 µM

SMILES: NCCCC[C@@H](NC(=O)CCCCCNC(=O)[C@H]1O[C@@H](n2cnc3c(N)ncnc32)[C@H](O)[C@@H]1O)C(=O)NCCCCCC(=O)N[C@H](CCCN=C(N)N)C(=O)N[C@H](CCCN=C(N)N)C(N)=O
Kd [3]: < 0.003 µM

SMILES: NCCCC[C@@H](NC(=O)CCCCCNC(=O)c1ccc(-c2ccnc(N)n2)s1)C(=O)NCCCCCC(=O)N[C@H](CCCN=C(N)N)C(=O)N[C@H](CCCN=C(N)N)C(=O)N[C@H](CCCN=C(N)N)C(=O)N[C@H](CCCN=C(N)N)C(=O)N[C@H](CCCN=C(N)N)C(=O)N[C@H](CCCN=C(N)N)C(N)=O ({X1-Ahx}-[dK][Ahx][dR][dR][dR][dR][dR][dR]-NH2)
IC50 [2]: 0.012 µM

Further lines, with some results ahead:

IC50 [1]: 183 µM
IC50 [2]: 360 µM
Kd [3]: 8 µM
SMILES: NCCCC[C@@H](NC(=O)CCCCCNC(=O)c1ccccc1)C(=O)NCCCCCC(=O)N[C@H](CCCN=C(N)N)C(=O)N[C@H](CCCN=C(N)N)C(N)=O

inhibition [4]: 41%
inhibition [5]: 46%
inhibition [6]: 25%
inhibition [7]: 10%
inhibition [8]: 22%
inhibition [9]: 6%
inhibition [10]: 82%
inhibition [11]: 33%
inhibition [13]: 8%
inhibition [14]: 4%
inhibition [15]: 83%
inhibition [16]: 112%
inhibition [17]: 112%
inhibition [18]: 99%
inhibition [19]: 69%
inhibition [20]: 21%
inhibition [21]: 70%
inhibition [22]: 97%
inhibition [23]: 95%
inhibition [24]: 104%
inhibition [25]: 97%
inhibition [26]: 80%
inhibition [27]: 100%
inhibition [28]: 92%
inhibition [29]: 100%
inhibition [30]: 104%
inhibition [31]: 97%
inhibition [32]: 103%
inhibition [33]: 108%
inhibition [34]: 106%
inhibition [35]: 24%
inhibition [36]: 93%
inhibition [37]: 91%
inhibition [38]: 38%
inhibition [39]: 79%
inhibition [40]: 90%
inhibition [41]: 105%
inhibition [42]: 78%
inhibition [43]: 106%
inhibition [44]: 106%
inhibition [45]: 106%
inhibition [46]: 97%
inhibition [47]: 103%
inhibition [48]: 97%
inhibition [49]: 97%
inhibition [50]: 91%
inhibition [51]: 26%
inhibition [52]: 65%
SMILES: N=C(N)NCCC[C@@H](NC(=O)[C@@H](CCCNC(=N)N)NC(=O)[C@@H](CCCNC(=N)N)NC(=O)[C@@H](CCCNC(=N)N)NC(=O)[C@@H](CCCNC(=N)N)NC(=O)[C@@H](CCCNC(=N)N)NC(=O)CCCCCNC(=O)[C@@H](CCCCN)NC(=O)CCCCCNC(=O)c1ccc(-c2ccnc(N)n2)s1)C(N)=O ({X1-Ahx}-[dK][Ahx][dR][dR][dR][dR][dR][dR]-NH2)
inhibition [12]: 44%
